# Assay outcomes deposited in PubChem by several laboratories.
# HCT116 bCat-KO: beta-catenin-lacking colon tumor cell growth suppression; HCT116 beta-catenin knockout viability, CellTiter-Glo, 60 h; active compounds read low; viability, % at 10 µM; 1.5% of 140,000 active; AID 818;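 active means viability at or under a set limit, the compound median less 4 SD, cut at about 6% in these data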;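 further: 0% = Hyamine 1622 control at 20 µM and 100% = untreated cell control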
# Autophagy HCS: modulators of autophagy | MEF GFP-LC3 puncta imaging; test concentration mostly 10 µM | calls only at 10 µM (by protocol) | 0.98% of 190,000 active;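 active means percentage of spot-positive cells more than 3 SD above its plate mean, without a fluorescence outlier flag or 80% toxicity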;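 further: spot-positive cell cutoff set from DMSO-treated cells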
# HCT116 PTEN-null: growth suppressors of cells with PTEN tumor suppressor deletion; HCT116 PTEN-null viability, CellTiter-Glo, 60 h; active compounds read low; 1.2% of 140,000 active; viability, % at 10 µM;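 active means viability at or below a set limit, 4 SD under the median of all tested compounds, cut at about 3.7% in these data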;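 further: PTEN knockout HCT116 line with beta catenin targeted HCT116 as companion control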
# Dynein transport: dynein cargo transport inhibition | 3617.4 mouse cells, GR-EGFP nuclear translocation imaging; test concentration mostly 20 µM; stimulated with dexamethasone, 1 µM; active compounds read low | z-score, hits read low | 0.47% of 220,000 active | AID 1381;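 active means plate z-score of nuclear minus cytoplasmic receptor signal below a set negative limit, without overly bright fluorescence or cell loss, cut at about -3.5 in these data, passing the limit was not always enough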;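 further: z-score of nuclear minus cytoplasmic ring GR-EGFP intensity difference per well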
#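 medium = tetracycline-free induction medium containing charcoal-stripped FBS | also added = 1.0 µM final dexamethasone stimulus | schedule = 48 h induction, 1 h compound, 30 min dex at 37 °C | technique = fixed, Hoechst-stained cells imaged at 10x for EGFP | measure = GR-EGFP nuclear translocation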
# L major viab: inhibitors of Leishmania major promastigote growth; Leishmania major promastigotes, resazurin fluorescence viability; inhibition, % at 10 µM; 9% of 200,000 active; AID 1063; in the data active means inhibition above about 50%;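 further: promastigotes grown with compound for 44 hours at 28 °C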
# Starred values were filed as active, the others as inactive; i = inactive; / = no result shown; + = active, no number. Hits are enriched below; roughly 9.2% of the tested compounds scored in any of these assays.
SMILES,HCT116 bCat-KO,Autophagy HCS,HCT116 PTEN-null,Dynein transport,L major viab
Cn1c(CSc2nc3ccccc3n2C)nc2ccccc21,101,i,99,0.63,4
CC(=O)c1coc2ccc(OCCN3CCCCC3)cc12,87,i,99,0.68,91*
COCCCNc1oc(-c2ccccc2Cl)nc1C#N,/,i,/,0.059,0
O=C(/C=C/c1ccccc1Cl)c1ccc(O)cc1,/,/,/,-1.1,/
Cc1cc(C)n2nc(SCC(=O)c3c(N)n(CC(C)C)c(=O)n(C)c3=O)nc2n1,/,i,/,-0.0098,-1
COC(=O)c1ccc2nc(C)cc(Nc3ccc(N(C)C)cc3)c2c1,56,i,62,-0.35,67*
CC(C)(C)C(=O)Cn1c(=N)n(Cc2ccccc2Cl)c2ccccc21,87,i,88,-0.7,100*
CCN(CCNC(=O)C1CCN(Cc2nc(-c3cccc(Cl)c3)oc2C)CC1)c1ccccc1,1.3*,i,1.5*,-0.41,33
CC1=NN(c2ccc(C(=O)OC(C)C)cc2)C(=O)/C1=C\C=C\c1ccco1,49,i,60,-0.42,76*
Cn1cnc([N+](=O)[O-])c1Oc1cccc2ccccc12,7,i,7,-3.5,73*
CCOC(=O)c1sc2ncc([N+](=O)[O-])cc2c1N,/,/,/,0.22,/
CCOC(=O)C1CCCN(C/C=C/c2ccccc2[N+](=O)[O-])C1 (stereo not drawn),101,i,87,-0.74,85*
O=C(CCc1nnc(-c2ccccc2)o1)NCc1cc(F)ccc1F,/,i,/,-1.1,-3
O=C(Nc1ccc([N+](=O)[O-])cc1)Nc1ccc(N2CCOCC2)c2nonc12,/,i,/,-0.26,98*
Cc1ccc(NC(=O)CNC(c2ccccc2)c2ccccc2)c(F)c1,87,i,85,-0.015,71*
Nc1cccn2c(-c3ccc(Cl)c(Cl)c3)cnc12,/,i,/,-0.94,65*
Cc1[nH]c2ccccc2c1C(=O)CSc1n[nH]c(N)n1,/,i,/,0.53,-5
Cc1cc(Nc2c(C)n(C)n(-c3ccccc3)c2=O)n2c(nc3ccccc32)c1C#N,95,i,87,-0.27,-5
CC(=O)c1nn(-c2cccc(Br)c2)cc1C(=O)c1ccc2ccccc2c1,3.7*,i,4,0.08,3
CCCN(Cc1ccccc1)C(=S)Nc1ccc(SC(F)F)cc1,/,i,/,-0.27,53*
COC(=O)CSc1nc2[nH]ncc2c(=O)[nH]1,/,i,/,-0.65,2
Cc1ccc(/C=C2\SC(=S)N(CCC(=O)NNC(=O)c3ccncc3)C2=O)cc1,/,/,/,0.32,/
CCOC(=O)CNC(c1ccccc1)c1cc(Br)ccc1NC(=O)CCN1CCOCC1 (stereo not drawn),68,i,73,-2.9,98*
Cc1cccc2cc(C#N)c(NCCNS(=O)(=O)c3ccc4c(c3)OCCO4)nc12,99,i,98,-0.38,31
CCOc1ccc2[nH]c(=O)c(CN(Cc3ccco3)C(CC)c3nnnn3Cc3ccccc3)cc2c1 (stereo not drawn),39,i,33,-0.75,41
SMILES,HCT116 bCat-KO,Autophagy HCS,HCT116 PTEN-null,Dynein transport,L major viab
COC(=O)C(C(=O)Nc1nc2ccccc2s1)C1CCCC1 (stereo not drawn),/,i,/,-0.69,-7
CCc1nnc(NC(=O)CN2CCN(c3ccccc3F)CC2)s1,/,i,/,-0.73,-8
CC1(C)C2CCC(C2)C1(C)NC(=O)CN1CCN(Cc2ccccc2)CC1 (stereo not drawn),/,i,/,-0.61,81*
Cn1nc(C(=O)NNC(=O)COc2ccccc2)c2ccccc2c1=O,101,i,104,-0.074,55*
O=[N+]([O-])c1ccc(N2CCN(S(=O)(=O)c3ccc4ccccc4c3)CC2)cc1NCC1CCCO1 (stereo not drawn),79,i,90,-0.66,9
CCOCCCNC(=O)/C(C#N)=C/c1ccc(C(=O)OC)cc1,/,i,/,-0.68,58*
Cc1ccc2[nH]c(=O)c(CN(CCCN3CCOCC3)C(=O)Nc3ccc(Cl)cc3)cc2c1,/,i,/,0.014,29
COCCn1nnnc1SCC(=O)c1ccc(F)cc1,95,i,98,-0.8,-12
Cn1c(-c2ccccc2)cnc1NCc1cc2c(cc1[N+](=O)[O-])OCO2,75,i,71,0.039,87*
COc1cc(/C=C2/SC(=S)N(CC(=O)Nc3cccnc3)C2=O)cc(OC)c1OC,95,i,98,-0.4,-4
C=CCN1C(=O)/C(=C2/Sc3ccc(OC)cc3N2C)SC1=NCc1ccccc1,/,+,/,0.099,-6
